Among the data in ChEMBL document CHEMBL3600340, “Design and synthesis of new barbituric- and thiobarbituric acid derivatives as potent urease inhibitors: Structure activity relationship and molecular modeling studies” (Bioorg Med Chem, 2015) are IC50 values, retold here.

In the test the target is Urease (Canavalia ensiformis, UniProt P07374). Put plainly: Inhibition of jack bean Urease assessed as ammonia production after 15 mins by indophenol method. The essentials: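 Jack bean urease preincubated with test compound (0.5 mM, concentration as printed) in buffer containing 100 mM urea at 30 °C for 15 min, pH 6.8. Ammonia quantified by indophenol method (phenol/nitroprusside plus alkaline hypochlorite). Absorbance read at 630 nm after 50 min.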
Sequence of Urease (P07374 whole entry): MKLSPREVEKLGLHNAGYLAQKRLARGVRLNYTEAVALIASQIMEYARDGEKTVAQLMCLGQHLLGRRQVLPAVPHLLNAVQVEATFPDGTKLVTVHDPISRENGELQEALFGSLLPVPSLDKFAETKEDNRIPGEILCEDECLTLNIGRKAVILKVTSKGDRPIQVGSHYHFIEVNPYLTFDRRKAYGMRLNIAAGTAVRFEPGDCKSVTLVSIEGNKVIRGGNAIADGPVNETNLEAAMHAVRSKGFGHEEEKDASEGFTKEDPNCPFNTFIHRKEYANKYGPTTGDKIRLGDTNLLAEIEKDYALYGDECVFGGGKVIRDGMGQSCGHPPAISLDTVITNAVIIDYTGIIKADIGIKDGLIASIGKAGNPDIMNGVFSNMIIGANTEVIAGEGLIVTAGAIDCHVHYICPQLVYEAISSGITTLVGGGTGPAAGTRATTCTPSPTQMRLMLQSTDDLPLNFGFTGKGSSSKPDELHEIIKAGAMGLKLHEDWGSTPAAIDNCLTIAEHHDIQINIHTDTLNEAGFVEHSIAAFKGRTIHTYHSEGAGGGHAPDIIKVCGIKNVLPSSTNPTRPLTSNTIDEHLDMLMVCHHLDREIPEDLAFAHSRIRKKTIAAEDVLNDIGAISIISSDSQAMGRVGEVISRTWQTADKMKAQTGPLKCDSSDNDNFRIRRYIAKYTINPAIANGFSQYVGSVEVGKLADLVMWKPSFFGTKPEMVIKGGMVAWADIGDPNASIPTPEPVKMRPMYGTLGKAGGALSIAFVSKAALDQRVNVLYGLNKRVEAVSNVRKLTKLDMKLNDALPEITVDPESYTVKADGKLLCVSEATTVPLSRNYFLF

As for `O=C1NC(=O)C(=CNc2ccc([N+](=O)[O-])c(C(=O)O)c2)C(=O)N1`, the IC50 amounted to 25.8 µM. `O=C1NC(=S)NC(=O)C1=CNc1cc(Cl)cc(Cl)c1`: the IC50 was 89.2 µM. In the case of `O=C1NC(=O)C(=CNc2ccccc2S)C(=O)N1` it was 52.6 µM; in that of `O=C1NC(=S)NC(=O)C1=CNc1ccc(C(=O)O)c(O)c1`, 32.3 µM; in that of `O=C1NC(=S)NC(=O)C1=CNc1ccc(C(F)(F)F)cc1`, 136 µM.

Regarding `O=C1NC(=S)NC(=O)C1=CNc1ccc(C(=O)O)cc1`, the 50% inhibitory concentration (IC50) stood at 8.93 µM. Turning to `O=C1NC(=O)C(=CNc2ccc(C(=O)O)c(O)c2)C(=O)N1`, the IC50 came out at 88.3 µM. Regarding `O=C1NC(=S)NC(=O)C1=CNc1ccccc1S`, the IC50 was found to be 15 µM. In the case of `O=C1NC(=S)NC(=O)C1=CNc1ccccc1O` it was 19.7 µM; in that of `O=C1NC(=S)NC(=O)C1=CNc1ccccc1C(=O)O`, 13 µM; in that of `O=C1NC(=S)NC(=O)C1=CNc1cc(C(=O)O)ccc1O`, 18.9 µM.

As to `O=C1NC(=S)NC(=O)C1=CNc1cc([N+](=O)[O-])ccc1C(=O)O`, the IC50 came out at 8.53 µM. Turning to `O=C1NC(=S)NC(=O)C1=CNc1ccc([N+](=O)[O-])c(C(=O)O)c1`, the IC50 came to 39.8 µM. For `O=C1NC(=S)NC(=O)C1=CNc1cc(C(=O)O)ccc1Cl`, the IC50 amounted to 26.7 µM. As for `O=C1NC(=S)NC(=O)C1=CNc1cccc(C(=O)O)c1`, the figure is 21.8 µM; as for `O=C1NC(=S)NC(=O)C1=CNc1cccc(C(F)(F)F)c1`, 24.6 µM. In the case of `O=C1NC(=S)NC(=O)C1=CNc1cc([N+](=O)[O-])ccc1C(F)(F)F`, the 50% inhibitory concentration (IC50) turned out to be 28.7 µM.

On to `O=C1NC(=S)NC(=O)C1=CNc1ccc(I)cc1`, for which the 50% inhibitory concentration (IC50) came out at 41.3 µM. In the case of `O=C1NC(=S)NC(=O)C1=CNc1ccccc1C(F)(F)F` it was 65.3 µM.
